Results reported in ChEMBL document CHEMBL4715736, “Identification of anticancer agents based on the thieno[2,3-b]pyridine and 1H-pyrazole molecular scaffolds” (2016).

Assays:
Type in all cases: functional
CCRF-CEM [1] = experiment: Growth inhibition of human CCRF-CEM cells assessed as cell growth at 0.01 uM incubated for 48 hrs by sulforhodamine B assay relative to control; conditions: read-out: Activity
Outline: (§1)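 NCI Developmental Therapeutics Program NCI60 panel. Compounds that were active in the 10 µM one-dose screen went on to dose–response testing. Growth at each concentration is expressed relative to untreated control (100%). GI50 (concentration giving 50% of maximal inhibition of proliferation) and TGI (concentration giving total growth inhibition) were derived from the curves.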

HOP-62 = experiment: Growth inhibition of human HOP-62 cells assessed as cell growth at 0.01 uM incubated for 48 hrs by sulforhodamine B assay relative to control; conditions: read-out: Activity
NCI-H522 = experiment: Growth inhibition of human NCI-H522 cells assessed as cell growth at 0.01 uM incubated for 48 hrs by sulforhodamine B assay relative to control; conditions: read-out: Activity
LOX IMVI [2] = experiment: Growth inhibition of human LOX IMVI cells assessed as cell growth at 0.01 uM incubated for 48 hrs by sulforhodamine B assay relative to control; conditions: read-out: Activity
MDA-MB-435 = experiment: Growth inhibition of human MDA-MB-435 cells assessed as cell growth at 0.01 uM incubated for 48 hrs by sulforhodamine B assay relative to control; conditions: read-out: Activity
UACC-257 = experiment: Growth inhibition of human UACC-257 cells assessed as cell growth at 0.01 uM incubated for 48 hrs by sulforhodamine B assay relative to control; conditions: read-out: Activity
UACC-62 = experiment: Growth inhibition of human UACC-62 cells assessed as cell growth at 0.01 uM incubated for 48 hrs by sulforhodamine B assay relative to control; conditions: read-out: Activity
IGROV-1 [3] = experiment: Growth inhibition of human IGROV-1 cells assessed as cell growth at 0.01 uM incubated for 48 hrs by sulforhodamine B assay relative to control; conditions: read-out: Activity
RXF 393 [4] = experiment: Growth inhibition of human RXF 393 cells assessed as cell growth at 0.01 uM incubated for 48 hrs by sulforhodamine B assay relative to control; conditions: read-out: Activity
UO-31 [5] = experiment: Growth inhibition of human UO-31 cells assessed as cell growth at 0.01 uM incubated for 48 hrs by sulforhodamine B assay relative to control; conditions: read-out: Activity
BT-549 = experiment: Growth inhibition of human BT-549 cells assessed as cell growth at 0.01 uM incubated for 48 hrs by sulforhodamine B assay relative to control; conditions: read-out: Activity
CCRF-CEM [6] = experiment: Growth inhibition of human CCRF-CEM cells assessed as cell growth at 0.1 uM incubated for 48 hrs by sulforhodamine B assay relative to control; conditions: read-out: Activity; outline: as §1
SW-620 = experiment: Growth inhibition of human SW-620 cells assessed as cell growth at 0.1 uM incubated for 48 hrs by sulforhodamine B assay relative to control; conditions: read-out: Activity
SNB-75 [7] = experiment: Growth inhibition of human SNB-75 cells assessed as cell growth at 0.1 uM incubated for 48 hrs by sulforhodamine B assay relative to control; conditions: read-out: Activity
TK-10 = experiment: Growth inhibition of human TK-10 cells assessed as cell growth at 0.1 uM incubated for 48 hrs by sulforhodamine B assay relative to control; conditions: read-out: Activity
UO-31 [8] = experiment: Growth inhibition of human UO-31 cells assessed as cell growth at 0.1 uM incubated for 48 hrs by sulforhodamine B assay relative to control; conditions: read-out: Activity
T47D = experiment: Growth inhibition of human T47D cells assessed as cell growth at 0.1 uM incubated for 48 hrs by sulforhodamine B assay relative to control; conditions: read-out: Activity
NCI-H226 = experiment: Growth inhibition of human NCI-H226 cells assessed as cell growth at 1 uM incubated for 48 hrs by sulforhodamine B assay relative to control; conditions: read-out: Activity
LOX IMVI [9] = experiment: Growth inhibition of human LOX IMVI cells assessed as cell growth at 1 uM incubated for 48 hrs by sulforhodamine B assay relative to control; conditions: read-out: Activity
SK-MEL-28 = experiment: Growth inhibition of human SK-MEL-28 cells assessed as cell growth at 1 uM incubated for 48 hrs by sulforhodamine B assay relative to control; conditions: read-out: Activity
IGROV-1 [10] = experiment: Growth inhibition of human IGROV-1 cells assessed as cell growth at 1 uM incubated for 48 hrs by sulforhodamine B assay relative to control; conditions: read-out: Activity
MCF7 [11] = experiment: Growth inhibition of human MCF7 cells assessed as cell growth at 1 uM incubated for 48 hrs by sulforhodamine B assay relative to control; conditions: read-out: Activity
MOLT-4 = experiment: Growth inhibition of human MOLT-4 cells assessed as cell growth at 100 uM incubated for 48 hrs by sulforhodamine B assay relative to control; conditions: read-out: Activity
NCI-H460 = experiment: Growth inhibition of human NCI-H460 cells assessed as cell growth at 100 uM incubated for 48 hrs by sulforhodamine B assay relative to control; conditions: read-out: Activity
HCT-15 = experiment: Growth inhibition of human HCT-15 cells assessed as cell growth at 100 uM incubated for 48 hrs by sulforhodamine B assay relative to control; conditions: read-out: Activity
HT-29 = experiment: Growth inhibition of human HT-29 cells assessed as cell growth at 100 uM incubated for 48 hrs by sulforhodamine B assay relative to control; conditions: read-out: Activity
SNB-75 [12] = experiment: Growth inhibition of human SNB-75 cells assessed as cell growth at 100 uM incubated for 48 hrs by sulforhodamine B assay relative to control; conditions: read-out: Activity
ACHN = experiment: Growth inhibition of human ACHN cells assessed as cell growth at 100 uM incubated for 48 hrs by sulforhodamine B assay relative to control; conditions: read-out: Activity
PC-3 = experiment: Growth inhibition of human PC-3 cells assessed as cell growth at 100 uM incubated for 48 hrs by sulforhodamine B assay relative to control; conditions: read-out: Activity
K562 = experiment: Growth inhibition of human K562 cells incubated for 48 hrs by sulforhodamine B assay
Outline: (§2)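 NCI60 panel at the NCI Developmental Therapeutics Program. Only compounds active in the 10 µM screen went to dose-response testing. GI50, the concentration giving 50% of maximal inhibition of proliferation, and TGI, the concentration giving total growth inhibition, were derived from the dose-response curves.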

Malme-3M = experiment: Growth inhibition of human Malme-3M cells incubated for 48 hrs by sulforhodamine B assay; outline: as §2
NCI/ADR-RES = experiment: Growth inhibition of human NCI/ADR-RES cells incubated for 48 hrs by sulforhodamine B assay; conditions: for CC50: read-out: LC50 (the source's name); outline: as §2
RXF 393 [13] = experiment: Growth inhibition of human RXF 393 cells incubated for 48 hrs by sulforhodamine B assay; conditions: for CC50: read-out: LC50 (the source's name)
Outline: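 NCI DTP 60-line human tumour panel. Dose-response curves were run only for ligands active in the initial 10 µM screen. GI50 (concentration giving 50% of maximal inhibition of proliferation) and TGI (concentration giving total growth inhibition) were derived from these curves.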

MCF7 [14] = experiment: Growth inhibition of human MCF7 cells incubated for 48 hrs by sulforhodamine B assay; conditions: for CC50: read-out: LC50 (the source's name); outline: as §2
786-0 = experiment: Growth inhibition of human 786-0 cells assessed as cell growth at 100 uM incubated for 48 hrs by sulforhodamine B assay relative to control; conditions: read-out: Activity

## Cc1cc(C)c(NC(=O)c2sc3nc4c(cc3c2N)CN(Cc2ccccc2)CC4)c(C)c1
CCRF-CEM [1]
  growth at 0.01 µM: 100%
HOP-62
  growth at 0.01 µM: 83%
NCI-H522
  growth at 0.01 µM: 96%
LOX IMVI [2]
  growth at 0.01 µM: 99%
MDA-MB-435
  growth at 0.01 µM: 92%
UACC-257
  growth at 0.01 µM: 94%
UACC-62
  growth at 0.01 µM: 101%
IGROV-1 [3]
  growth at 0.01 µM: 101%
RXF 393 [4]
  growth at 0.01 µM: 92%
UO-31 [5]
  growth at 0.01 µM: 91%
BT-549
  growth at 0.01 µM: 87%
CCRF-CEM [6]
  growth at 0.1 µM: 97%
SW-620
  growth at 0.1 µM: 98%
SNB-75 [7]
  growth at 0.1 µM: 94%
TK-10
  growth at 0.1 µM: 104%
UO-31 [8]
  growth at 0.1 µM: 88%
T47D
  growth at 0.1 µM: 93%
NCI-H226
  growth at 1 µM: 78%
LOX IMVI [9]
  growth at 1 µM: 99%
SK-MEL-28
  growth at 1 µM: 70%
IGROV-1 [10]
  growth at 1 µM: 85%
MCF7 [11]
  growth at 1 µM: 61%
MOLT-4
  growth at 100 µM: 10%
NCI-H460
  growth at 100 µM: -25%
HCT-15
  growth at 100 µM: 4%
HT-29
  growth at 100 µM: -26%
SNB-75 [12]
  growth at 100 µM: -9%
ACHN
  growth at 100 µM: 6%
PC-3
  growth at 100 µM: 15%
K562
  GI50: 0.903 µM
  LC50 (concentration killing 50% of cells): > 100 µM
  TGI: > 100 µM
Malme-3M
  GI50: 3.44 µM
  LC50: > 100 µM
  TGI: 42 µM
NCI/ADR-RES
  GI50: 1.64 µM
  TGI: 6.24 µM
  CC50: > 100 µM
RXF 393 [13]
  GI50: 2.45 µM
  TGI: 18.5 µM
  CC50: > 100 µM
MCF7 [14]
  GI50: 1.61 µM
  TGI: 32.2 µM
  CC50: > 100 µM

## Cc1ccc(NC(=O)c2sc3nc4c(cc3c2N)C(=O)CCC4)cc1C
CCRF-CEM [1]
  growth at 0.01 µM: 94%
HOP-62
  growth at 0.01 µM: 89%
NCI-H522
  growth at 0.01 µM: 100%
LOX IMVI [2]
  growth at 0.01 µM: 97%
MDA-MB-435
  growth at 0.01 µM: 95%
UACC-257
  growth at 0.01 µM: 96%
IGROV-1 [3]
  growth at 0.01 µM: 104%
RXF 393 [4]
  growth at 0.01 µM: 87%
UO-31 [5]
  growth at 0.01 µM: 81%
BT-549
  growth at 0.01 µM: 107%
CCRF-CEM [6]
  growth at 0.1 µM: 97%
SW-620
  growth at 0.1 µM: 95%
SNB-75 [7]
  growth at 0.1 µM: 70%
TK-10
  growth at 0.1 µM: 85%
UO-31 [8]
  growth at 0.1 µM: 81%
T47D
  growth at 0.1 µM: 97%
NCI-H226
  growth at 1 µM: 68%
LOX IMVI [9]
  growth at 1 µM: 42%
SK-MEL-28
  growth at 1 µM: 51%
IGROV-1 [10]
  growth at 1 µM: 51%
MCF7 [11]
  growth at 1 µM: 18%
MOLT-4
  growth at 100 µM: -6%
NCI-H460
  growth at 100 µM: -9%
HCT-15
  growth at 100 µM: 7%
HT-29
  growth at 100 µM: -23%
SNB-75 [12]
  growth at 100 µM: 10%
786-0
  growth at 100 µM: 20%
ACHN
  growth at 100 µM: 12%
K562
  GI50: 0.468 µM
  LC50 (concentration killing 50% of cells): > 100 µM
  TGI: 35 µM
Malme-3M
  LC50: > 100 µM
  TGI: > 100 µM
NCI/ADR-RES
  GI50: 0.658 µM
  TGI: > 100 µM
  CC50: > 100 µM
RXF 393 [13]
  GI50: 0.222 µM
  CC50: > 100 µM
MCF7 [14]
  GI50: 0.339 µM
  TGI: > 100 µM
  CC50: > 100 µM

## CN1CCc2nc3sc(C(N)=O)c(N)c3c(-c3cccs3)c2C1
CCRF-CEM [1]
  growth at 0.01 µM: 103%
HOP-62
  growth at 0.01 µM: 101%
NCI-H522
  growth at 0.01 µM: 96%
LOX IMVI [2]
  growth at 0.01 µM: 97%
MDA-MB-435
  growth at 0.01 µM: 95%
UACC-257
  growth at 0.01 µM: 97%
UACC-62
  growth at 0.01 µM: 99%
IGROV-1 [3]
  growth at 0.01 µM: 111%
RXF 393 [4]
  growth at 0.01 µM: 97%
UO-31 [5]
  growth at 0.01 µM: 97%
BT-549
  growth at 0.01 µM: 114%
CCRF-CEM [6]
  growth at 0.1 µM: 107%
SW-620
  growth at 0.1 µM: 110%
SNB-75 [7]
  growth at 0.1 µM: 95%
TK-10
  growth at 0.1 µM: 99%
UO-31 [8]
  growth at 0.1 µM: 102%
T47D
  growth at 0.1 µM: 94%
NCI-H226
  growth at 1 µM: 88%
LOX IMVI [9]
  growth at 1 µM: 56%
SK-MEL-28
  growth at 1 µM: 95%
IGROV-1 [10]
  growth at 1 µM: 129%
MCF7 [11]
  growth at 1 µM: 111%
MOLT-4
  growth at 100 µM: -4%
NCI-H460
  growth at 100 µM: 2%
HCT-15
  growth at 100 µM: 6%
HT-29
  growth at 100 µM: -1%
SNB-75 [12]
  growth at 100 µM: -40%
786-0
  growth at 100 µM: 15%
PC-3
  growth at 100 µM: 6%
K562
  GI50: 4.99 µM
  LC50 (concentration killing 50% of cells): > 100 µM
  TGI: > 100 µM
Malme-3M
  GI50: 5.06 µM
  LC50: > 100 µM
  TGI: 38.4 µM
NCI/ADR-RES
  GI50: 3.69 µM
  TGI: 98.8 µM
  CC50: > 100 µM
RXF 393 [13]
  GI50: 1.11 µM
  TGI: 3.63 µM
  CC50: > 100 µM
MCF7 [14]
  GI50: 4.1 µM
  TGI: > 100 µM
  CC50: > 100 µM
